This passage reports IC50, EC50 and selectivity ratio results from ChEMBL document CHEMBL1221275 (Bioorg Med Chem, 2010).

Data set [1] has as its system MT4. Put plainly: Cytotoxicity against human MT4 cells after 4 days. It counts as cell-based. To be noted: MT4, 96 h. In outline:
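Mock-infected MT-4 cells were used. IC50 is the concentration giving 50% inhibition of cell growth. Values are averages of at least two separate experiments.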

For data set [2], the system named is Human immunodeficiency virus 1. Put plainly: Antiviral activity against HIV1 NL4-3 infected in human MT4 cells assessed as inhibition of viral replication after 4 days by p24 antigen based ELISA assay. To be noted: Human immunodeficiency virus 1, NL4-3, MT4, 96 h. Type of data set: functional, organism-based. For orientation: An ELISA detects its analyte on a solid surface through an enzyme-linked reagent.

Data set [3] in a line: Therapeutic index, ratio of IC50 for human MT4 cells to EC50 for HIV1 NL4-3. Type of data set: cell-based. The following applies: read-out: TI. In outline: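 TI was calculated as IC50 (growth inhibition of mock-infected MT-4 cells) divided by EC50 (inhibition of HIV-1 NL4-3 replication in MT-4 cells). Both inputs are averages of at least two separate experiments.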

Structures are written as SMILES.

Turning to `C=C(C)[C@@H]1CC[C@]2(COC(=O)CCC(=O)OC[C@H]3O[C@@H](n4cc(C)c(=O)[nH]c4=O)C[C@@H]3N=[N+]=[N-])CC[C@]3(C)[C@H](CC[C@@H]4[C@@]5(C)CC[C@H](OC(=O)CC(C)(C)C(=O)O)C(C)(C)[C@@H]5CC[C@]43C)[C@@H]12`, in data set [1], the IC50 (as a rule, the concentration that inhibits the measured activity by half) was determined as 7100 nM. For the same molecule, the EC50 (commonly the concentration at which the effect is half-maximal) in data set [2] came out at 45 nM. Moreover, the selectivity ratio in data set [3] came to 158.

Molecule `C=C(C)[C@@H]1CC[C@]2(COC(=O)CCCC(=O)OC[C@H]3O[C@@H](n4cc(C)c(=O)[nH]c4=O)C[C@@H]3N=[N+]=[N-])CC[C@]3(C)[C@H](CC[C@@H]4[C@@]5(C)CC[C@H](OC(=O)CC(C)(C)C(=O)O)C(C)(C)[C@@H]5CC[C@]43C)[C@@H]12` came in with a half-maximal inhibitory concentration (IC50) in data set [1] of 8700 nM. In data set [2], the EC50 was 60 nM. Further, in data set [3], the selectivity ratio came out at 145.

In the case of `C=C(C)[C@@H]1CC[C@]2(COC(=O)CC(C)(C)C(=O)OC[C@H]3O[C@@H](n4cc(C)c(=O)[nH]c4=O)C[C@@H]3N=[N+]=[N-])CC[C@]3(C)[C@H](CC[C@@H]4[C@@]5(C)CC[C@H](OC(=O)CC(C)(C)C(=O)O)C(C)(C)[C@@H]5CC[C@]43C)[C@@H]12`, inhibition in data set [1] was half-maximal at 7000 nM (IC50). Also, in data set [2], the EC50 is 98 nM. In addition, in data set [3], the selectivity ratio stood at 71.

`C=C(C)[C@@H]1CC[C@]2(COC(=O)C(C)(C)CC(=O)OC[C@H]3O[C@@H](n4cc(C)c(=O)[nH]c4=O)C[C@@H]3N=[N+]=[N-])CC[C@]3(C)[C@H](CC[C@@H]4[C@@]5(C)CC[C@H](OC(=O)CC(C)(C)C(=O)O)C(C)(C)[C@@H]5CC[C@]43C)[C@@H]12` came in with an IC50 in data set [1] of 5400 nM. Besides, in data set [2], the EC50 is 40 nM. Further, the selectivity ratio in data set [3] was 135.

In data set [1], `C=C(C)[C@@H]1CC[C@]2(COC(=O)CC(C)(C)CC(=O)OC[C@H]3O[C@@H](n4cc(C)c(=O)[nH]c4=O)C[C@@H]3N=[N+]=[N-])CC[C@]3(C)[C@H](CC[C@@H]4[C@@]5(C)CC[C@H](OC(=O)CC(C)(C)C(=O)O)C(C)(C)[C@@H]5CC[C@]43C)[C@@H]12` came in with an IC50 of 8100 nM. Further, in data set [2], the EC50 was found to be 63 nM. For the same molecule, the selectivity ratio in data set [3] turned out to be 129.

Molecule `C=C(C)[C@@H]1CC[C@]2(COC(=O)CC(C)(C)CC(=O)OC[C@H]3O[C@@H](n4cc(C)c(=O)[nH]c4=O)C[C@@H]3N=[N+]=[N-])CC[C@]3(C)[C@H](CC[C@@H]4[C@@]5(C)CC[C@H](OC(=O)CC(C)(C)CC(=O)O)C(C)(C)[C@@H]5CC[C@]43C)[C@@H]12` had an IC50 in data set [1] of 7700 nM. The EC50 in data set [2] amounted to 180 nM. Moreover, the selectivity ratio in data set [3] was 43.

In the case of `Cc1cn([C@H]2C[C@H](N=[N+]=[N-])[C@@H](COC(=O)C(C)(C)CC(=O)OC[C@]34CC[C@@H](C(C)C)[C@@H]3[C@H]3CC[C@@H]5[C@@]6(C)CC[C@H](OC(=O)CC(C)(C)C(=O)O)C(C)(C)[C@@H]6CC[C@@]5(C)[C@]3(C)CC4)O2)c(=O)[nH]c1=O`, the midpoint of inhibition in data set [1], the IC50, lay at 9000 nM. The EC50 in data set [2] was determined as 87 nM. The selectivity ratio in data set [3] is 103.

In turn, `Cc1cn([C@H]2C[C@H](N=[N+]=[N-])[C@@H](COC(=O)CC(C)(C)C(=O)OC[C@]34CC[C@@H](C(C)C)[C@@H]3[C@H]3CC[C@@H]5[C@@]6(C)CC[C@H](OC(=O)CC(C)(C)C(=O)O)C(C)(C)[C@@H]6CC[C@@]5(C)[C@]3(C)CC4)O2)c(=O)[nH]c1=O` returned a half-inhibitory concentration (IC50) in data set [1] of 7700 nM. In addition, the EC50 in data set [2] was 56 nM. Besides, in data set [3], the selectivity ratio amounted to 138.

Take `Cc1cn([C@H]2C[C@H](N=[N+]=[N-])[C@@H](COC(=O)CC(C)(C)CC(=O)OC[C@]34CC[C@@H](C(C)C)[C@@H]3[C@H]3CC[C@@H]5[C@@]6(C)CC[C@H](OC(=O)CC(C)(C)C(=O)O)C(C)(C)[C@@H]6CC[C@@]5(C)[C@]3(C)CC4)O2)c(=O)[nH]c1=O`: in data set [1], the IC50 was 9000 nM. Moreover, the EC50 in data set [2] turned out to be 290 nM. The selectivity ratio in data set [3] came to 31.

As for `Cc1cn([C@H]2C[C@H](N=[N+]=[N-])[C@@H](COC(=O)CC(C)(C)C(=O)OC[C@]34CC[C@@H](C(C)C)[C@@H]3[C@H]3CC[C@@H]5[C@@]6(C)CC[C@H](OC(=O)CCCC(=O)O)C(C)(C)[C@@H]6CC[C@@]5(C)[C@]3(C)CC4)O2)c(=O)[nH]c1=O`, the midpoint of inhibition in data set [1], the IC50, lay at 8000 nM. Further, the EC50 in data set [2] stood at 73 nM. Also, the selectivity ratio in data set [3] came to 110.

In data set [1], `Cc1cn([C@H]2C[C@H](N=[N+]=[N-])[C@@H](COC(=O)C(C)(C)CC(=O)OC[C@]34CC[C@@H](C(C)C)[C@@H]3[C@H]3CC[C@@H]5[C@@]6(C)CC[C@H](OC(=O)CCCC(=O)O)C(C)(C)[C@@H]6CC[C@@]5(C)[C@]3(C)CC4)O2)c(=O)[nH]c1=O` came in with an IC50 of 7200 nM. For the same molecule, in data set [2], the EC50 worked out at 260 nM. Moreover, the selectivity ratio in data set [3] worked out at 28.

Molecule `Cc1cn([C@H]2C[C@H](N=[N+]=[N-])C(COC(=O)CCCC(=O)OC[C@]34CC[C@@H](C(C)C)[C@@H]3[C@H]3CC[C@@H]5[C@@]6(C)CC[C@H](OC(=O)CCCC(=O)O)C(C)(C)[C@@H]6CC[C@@]5(C)[C@]3(C)CC4)O2)c(=O)[nH]c1=O` (some centres not stated) showed an IC50 in data set [1] of 9000 nM. Also, in data set [2], the EC50 was 93 nM. The selectivity ratio in data set [3] is 97.

With `Cc1cn([C@H]2C[C@H](N=[N+]=[N-])C(COC(=O)CC(C)(C)CC(=O)OC[C@]34CC[C@@H](C(C)C)[C@@H]3[C@H]3CC[C@@H]5[C@@]6(C)CC[C@H](OC(=O)CCCC(=O)O)C(C)(C)[C@@H]6CC[C@@]5(C)[C@]3(C)CC4)O2)c(=O)[nH]c1=O` (some centres not stated), the IC50 in data set [1] worked out at 8500 nM. Moreover, the 50% effective concentration (EC50) in data set [2] was determined as 1210 nM. Also, the selectivity ratio in data set [3] is 7.

In data set [1], `Cc1cn([C@H]2C[C@H](N=[N+]=[N-])C(COC(=O)CC(C)(C)CC(=O)OC[C@]34CC[C@@H](C(C)C)[C@@H]3[C@H]3CC[C@@H]5[C@@]6(C)CC[C@H](OC(=O)CC(C)(C)CC(=O)O)C(C)(C)[C@@H]6CC[C@@]5(C)[C@]3(C)CC4)O2)c(=O)[nH]c1=O` (some centres not stated) showed an IC50 of 9800 nM. In addition, the EC50 in data set [2] was found to be 360 nM. The selectivity ratio in data set [3] stood at 27.

For the molecule `C=C(C)[C@@H]1CC[C@]2(COC(=O)CCC(=O)O)CC[C@]3(C)[C@H](CC[C@@H]4[C@@]5(C)CC[C@H](OC(=O)CC(C)(C)C(=O)O)C(C)(C)[C@@H]5CC[C@]43C)[C@@H]12`, in data set [1], the 50% inhibitory concentration (IC50) was 11300 nM. The EC50 in data set [2] came to 180 nM. In addition, the selectivity ratio in data set [3] was determined as 63.

In turn, `C=C(C)[C@@H]1CC[C@]2(COC(=O)CCCC(=O)O)CC[C@]3(C)[C@H](CC[C@@H]4[C@@]5(C)CC[C@H](OC(=O)CC(C)(C)C(=O)O)C(C)(C)[C@@H]5CC[C@]43C)[C@@H]12` returned an IC50 in data set [1] greater than 46600 nM. Also, in data set [2], the half-maximal effective concentration (EC50) was 310 nM. In addition, the selectivity ratio in data set [3] is greater than 47.

Turning to `C=C(C)[C@@H]1CC[C@]2(C(=O)O)CC[C@]3(C)[C@H](CC[C@@H]4[C@@]5(C)CC[C@H](OC(=O)CC(C)(C)C(=O)O)C(C)(C)[C@@H]5CC[C@]43C)[C@@H]12` [BEVIRIMAT], in data set [1], the IC50 is greater than 5000 nM. Moreover, in data set [2], the EC50 was found to be 96 nM. In addition, the selectivity ratio in data set [3] was greater than 52.

On to `Cc1cn([C@H]2C[C@H](N=[N+]=[N-])[C@@H](CO)O2)c(=O)[nH]c1=O` [ZIDOVUDINE], for which, in data set [1], the IC50 was greater than 37400 nM.
